Screens from PubChem.
UPR XBP1 act = adaptive UPR (XBP1) activation. CHO-XBP1 luciferase reporter, IRE1-XBP1 UPR activation, luminescence; percent of tunicamycin response, DMSO as zero. activation, % at 20 µM. actives 0.33% (n = 330,000). AID 463104;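 active = versus positive control, 20 µM dose yields 30% or more activation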;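 note: 100% = tunicamycin at 10 µg/mL and 0% = DMSO only wells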
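Material: CHO cell line with stable XBP1 luciferase reporter; buffer or medium: F12 medium containing 10% fetal bovine serum; compound: single point, 20 µM final compound, 1% DMSO; incubation: 6 h treatment, 37 °C; measured by: glow luminescence from Steady-Glo reagent; evaluation: activation, % of tunicamycin; control set: tunicamycin high, DMSO low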
CHOP UPR activ = activators of apoptotic arm of unfolded protein response (CHOP); activation, % at 10 µM; AID 449763; CHO-CHOP luciferase reporter, UPR activation, luminescence; percent of tunicamycin response over DMSO baseline; actives 0.34% (n = 330,000);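 active = at 10 µM dose, activation of 40% or more, normalized to positive control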;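 note: 100% = tunicamycin at 10 µg/mL and 0% = DMSO alone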
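Assay system: CHO cells with stable CHOP pathway luciferase reporter; Buffer or medium: F12 plus 10% serum; Times: 16-18 h cell attachment, then 6 h compound exposure, 37 °C; Signal: luciferase luminescence; Read-out basis: percent activation relative to tunicamycin control; Control set: tunicamycin high control, DMSO low control.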
Mdm2-MdmX inh = inhibitors of human Mdm2/MdmX interaction. SaOS-2 split-luciferase Mdm2/MdmX complementation, luminescence. O15151+Q00987. inhibition, % at 8 µM. actives 3% (n = 330,000);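 active = inhibition of at least 50% at 8 µM in the primary screen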
Target sequence (O15151 whole entry, looked up): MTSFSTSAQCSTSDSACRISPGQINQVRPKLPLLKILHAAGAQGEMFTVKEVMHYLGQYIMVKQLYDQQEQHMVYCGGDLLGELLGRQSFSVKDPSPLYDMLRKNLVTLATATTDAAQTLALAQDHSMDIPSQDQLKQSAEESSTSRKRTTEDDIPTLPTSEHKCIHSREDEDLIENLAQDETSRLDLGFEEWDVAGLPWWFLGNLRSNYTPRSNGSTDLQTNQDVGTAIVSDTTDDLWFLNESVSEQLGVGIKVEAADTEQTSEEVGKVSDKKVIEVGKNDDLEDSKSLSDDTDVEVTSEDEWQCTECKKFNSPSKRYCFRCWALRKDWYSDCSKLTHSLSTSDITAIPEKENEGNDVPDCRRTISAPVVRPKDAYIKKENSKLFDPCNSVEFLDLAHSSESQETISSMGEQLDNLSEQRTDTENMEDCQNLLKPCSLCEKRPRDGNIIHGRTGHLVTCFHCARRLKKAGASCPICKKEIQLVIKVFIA
Target sequence (Q00987 whole entry, looked up): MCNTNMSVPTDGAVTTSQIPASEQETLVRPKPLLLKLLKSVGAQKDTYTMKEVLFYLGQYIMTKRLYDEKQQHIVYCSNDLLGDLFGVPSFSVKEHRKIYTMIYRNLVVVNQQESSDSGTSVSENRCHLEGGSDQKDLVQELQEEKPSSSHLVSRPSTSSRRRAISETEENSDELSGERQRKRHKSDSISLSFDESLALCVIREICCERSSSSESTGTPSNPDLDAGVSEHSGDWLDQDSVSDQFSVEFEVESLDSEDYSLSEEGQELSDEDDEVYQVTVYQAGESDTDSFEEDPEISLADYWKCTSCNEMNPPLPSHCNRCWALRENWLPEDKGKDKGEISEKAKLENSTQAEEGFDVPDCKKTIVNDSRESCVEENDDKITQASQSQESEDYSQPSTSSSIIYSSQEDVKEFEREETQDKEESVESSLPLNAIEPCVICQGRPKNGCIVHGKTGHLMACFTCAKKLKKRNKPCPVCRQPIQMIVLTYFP
ABHD5-PLIN5 inh = blocks binding of human ABHD5 to perilipin-5; Q00G26+Q8WTS1; Split G. princeps luciferase complementation, luminescence, 4 h; inhibition, % at 4 µM; actives 0.78% (n = 360,000);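 active = inhibition above the mean inhibition across every tested compound plus 3 SD, cut at about 22% in these data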;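 note: 0% = DMSO only wells and the 100% control is not disclosed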
Granule exo inh = blocks lytic granule exocytosis; TALL-104 LAMP-1 surface exposure, flow cytometry; cells stimulated with thapsigargin and PMA; inhibition, % at 10 µM; actives 0.66% (n = 360,000); AID 651702;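 active = inhibition above about 55%, limit read from the data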
Mdm2-MdmX conf = confirmation of human Mdm2/MdmX interaction inhibitors; shares compounds with Mdm2-MdmX inh; Mdm2-MdmX binding, luminescent assay; inhibition, % at 8 µM; actives 55% (n = 10,000); AID 489028; in the data active = inhibition above about 40%
FLuc counter = full-length luciferase inhibition in Mdm2/MdmX counter-screen; shares compounds with Mdm2-MdmX inh; SaOS-2 full-length luciferase counterscreen, luminescence; inhibition, % at 8 µM; actives 77% (n = 6,200); AID 504607;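 active = mean inhibition at 8 µM reaching about 37%, which flags the compound as non-specific, limit read from the data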;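 note: p53-null SaOS-2 cells with luciferase driven by a doxycycline-inducible promoter; compound on cells about two nights before reading with doxycycline added after day one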
* marks the source's active call; other numbers are inactive results; x = no result given. A selection: hits, their analogues and other compounds. The true share with any hit is near 4%.

SMILES	UPR XBP1 act	CHOP UPR activ	Mdm2-MdmX inh	ABHD5-PLIN5 inh	Granule exo inh	Mdm2-MdmX conf	FLuc counter
COCCCn1c(=N)c(C(=O)NCc2ccc3c(c2)OCO3)cc2c(=O)n3ccccc3nc21	-2	1	-11	2	0	x	x
CCCCCNC(=O)C(c1ccncc1)n1c(=O)c(-c2ccccc2)nc2ccccc21 (stereo not given)	x	x	x	1	1	x	x
CC(C)(C)c1cc(NCCCn2ccnc2)n2ncc(-c3ccc(Cl)cc3)c2n1	14	16	74*	3	25	43*	35
CCCCc1nnc(NC(=O)CCS(=O)(=O)c2ccc(C)cc2)s1	-3	-2	57*	0	-1	-5	x
Cc1c(C(=O)OCc2ccccc2)[nH]c2c1C(=O)CC(c1ccco1)C2 (stereo not given)	10	0	67*	14	0	63*	81*
CCCNS(=O)(=O)c1ccc(OCC(=O)N(C)Cc2ccccc2)cc1	1	-1	-12	-2	-3	x	x
Cc1cnc(NC(=O)C2CC(=O)N(c3cccc(Cl)c3)C2)s1 (stereo not given)	-10	-4	93*	3	-1	89*	82*
CCC(=O)Nc1ccc(S(=O)(=O)N2CCc3ccccc32)cc1	-6	3	23	2	-12	x	x
CN1CCN(c2nc(-c3ccccc3)c3cc(Cl)ccc3n2)CC1	3	4	19	14	2	x	x
Cc1cc(C(=O)CCC(=O)N2CCN(c3ccccc3)CC2)c(C)s1	-3	1	19	-3	2	x	x
Cn1c(C(=O)NCCC2=CCCCC2)cc2c(=O)n3ccccc3nc21	4	20	1	-3	-2	x	x
COc1cc(C(=O)O/N=C(\N)c2cccc([N+](=O)[O-])c2)cc(OC)c1OC	4	2	74*	-3	-6	36	103*
NC1=NC(=Nc2cccc(S(N)(=O)=O)c2)c2ccccc21	-3	-1	29	-2	-6	x	x
O=[N+]([O-])c1ccc(C[n+]2cccc3c4ccccc4ccc32)cc1	6	-1	19	1	-1	x	x
Cn1cc([N+](=O)[O-])c(C(=O)Nc2nccs2)n1	-6	1	57*	-2	2	17	x
CCN1CCc2c(sc(NC(=O)c3ccc(S(=O)(=O)N4CCOCC4)cc3)c2C(=O)OC)C1	2	0	64*	2	0	30	x
CCOC(=O)C(C)Oc1ccc2c(-c3cccc([N+](=O)[O-])c3)cc(=O)oc2c1 (stereo not given)	-1	1	10	-3	0	x	x
O=C(CCCN1C(=O)/C(=C/c2cccc(Br)c2)SC1=S)N1CCOCC1	-2	2	61*	8	10	21	x
C=CCn1c(SCC(=O)Nc2cc(C)on2)nc2sc(C)c(C)c2c1=O	2	0	51*	-4	0	19	x
Cc1ccc(Nc2ccccc2)cc1	2	3	-10	-7	1	x	x
COc1ccc(NC(=O)[C@H](Cc2c[nH]c3ccccc23)NC(=O)[C@@H]2Cc3ccccc3CN2)cc1	0	1	92*	0	-7	73*	39*
CSc1nc(NC(C)C)nc(N2CCOCC2)n1	-2	0	16	3	1	x	x
CN=c1scc(-c2ccc(Br)cc2)n1C	-5	1	11	-2	0	x	x
Cc1ccc(CN=C(N)Nc2nc(C)cc(C)n2)cc1	1	0	68*	1	3	59*	63*
COc1ccc(CS(=O)(=O)/C(Cl)=C(/Cl)C(=O)Nc2ccc(OC)nc2)cc1	-9	6	94*	41*	84*	97*	51*
COc1cccc(-c2nc(=S)c3c(n2Cc2ccco2)CCCC3)c1	-3	0	26	1	-2	x	x
